# According to PMC5035717 (Cell, 2016):
# Residue numbers refer to the chain shown, from its start. pIC50, pKd: −log10 of the molar value. Entries after “also recorded” stand apart in the source; their conditions may differ. Where two headings read alike, the source gives them in different places.
# Tests used:
# XSmoG84S ectodomain [1] = molecular target: T1, XSmoG84S ectodomain (Xenopus laevis, UniProt Q98SW5, G84S); settings: read-out: IC50, competition of BODIPY-cyclopamine binding
# T1 sequence (Q98SW5 35-189 G84S): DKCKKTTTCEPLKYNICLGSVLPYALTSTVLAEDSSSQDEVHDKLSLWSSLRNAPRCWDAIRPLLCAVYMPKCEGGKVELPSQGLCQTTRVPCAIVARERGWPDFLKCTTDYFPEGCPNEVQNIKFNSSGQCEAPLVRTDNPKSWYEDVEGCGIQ
# Summary of the method: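 Purified E. coli-expressed Xenopus Smo G84S ectodomain incubated with BODIPY-cyclopamine (5 nM) and varying concentrations of unlabeled competitor for 1 h at room temperature. Fluorescence polarization read on a plate reader and converted to anisotropy. Measured in triplicate; IC50 obtained by fitting competition curves.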
# [2] = system: endogenous Smo in NIH-3T3 cells; experiment: Ciliary recruitment of endogenous Smo in sterol-depleted NIH-3T3 cells; type: cell-based; settings: for Rescue of Smo recruitment to cilia in response to Shh: sterols added back as MCD complexes (100 μM); for Recruitment of endogenous Smo to cilia: agent alone
# Summary of the method: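 Confluent NIH-3T3 cells starved overnight in DMEM, then sterol-depleted with 1.5% MCD for 30 min. Kept in DMEM with 40 μM pravastatin throughout. Sterols added back 1 h as MCD complexes, then overnight with agents or Shh (conditioned medium from 293T cells expressing human Shh aa 1–197). Stained with anti-acetylated tubulin (1:5000) and anti-mSmo (1 μg/mL final); ciliary Smo intensity quantified automatically.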
# wild-type mSmo = wild-type mSmo (Mus musculus, UniProt P56726); type: cell-based; settings: for Effect on Hh pathway activity (Gli1 mRNA): mSmo, irrespective of sterol depletion; for Activation of Hh signaling (in words): wild-type mSmo, sterols delivered as MCD complexes
# mSmoΔCRD [3] = experiment: Ciliary localization of mSmoΔCRD in rescued Smo-null cells; type: cell-based, mouse; settings: with or without sterol depletion
# Summary of the method: (§1)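 Smo-null cells rescued with the mSmo construct, grown on glass coverslips. Confluent cultures starved overnight in DMEM, then sterol-depleted with 1.5% MCD in DMEM for 30 min. Later incubations with agents in DMEM plus 40 μM pravastatin. Immunofluorescence used anti-acetylated tubulin as cilia marker; ciliary Smo intensity quantified by automated image analysis, at least 300 cilia per condition.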
# mSmo = mSmo (Mus musculus, UniProt P56726); experiment: Ciliary localization of mSmo in rescued Smo-null cells; type: cell-based; settings: with or without sterol depletion
# Summary of the method: as §1
# mSmoΔCRD [4] = type: cell-based, mouse; settings: irrespective of sterol depletion
# XSmo ectodomain [5] = molecular target: T2, XSmo ectodomain (Xenopus laevis, UniProt Q98SW5); experiment: Circular dichroism; type: binding; settings: small molecule 25 μM; CD signal at 225 nm; protein alone Tm=62.1°C
# T2 sequence (Q98SW5 35-189): T1 sequence (Q98SW5 35-189 G84S) with S50G
# XSmo ectodomain [6] = molecular target: T2, XSmo ectodomain; type: binding
# mSmoG115S/E164L = mSmoG115S/E164L (Mus musculus, UniProt P56726, E164L/G115S); type: cell-based
# mSmoG115F = mSmoG115F (Mus musculus, UniProt P56726, G115F); experiment: Hh pathway activity by qPCR for Gli1 in Smo-null cells rescued with mSmoG115F; type: cell-based
# [7] = system: Hh signaling in NIH-3T3 cells; experiment: Synergy with Shh in activating Hh signaling in NIH-3T3 cells; type: cell-based, mouse
# mSmoG115S = mSmoG115S (Mus musculus, UniProt P56726, G115S); experiment: Hh pathway activity by qPCR for Gli1 in Smo-null cells rescued with mSmoG115S; type: cell-based
# mSmoD99A = mSmoD99A (Mus musculus, UniProt P56726, D99A); experiment: Hh pathway activity by qPCR for Gli1 in Smo-null cells rescued with mSmoD99A; type: cell-based
# XSmoCRD = molecular target: T3, XSmoCRD (Xenopus laevis, UniProt Q98SW5); experiment: Fluorescence polarization binding of BODIPY probes to purified XSmoCRD; settings: XSmoCRD (amino acids 35–154), probe 5 nM
# T3 sequence (Q98SW5 35-154): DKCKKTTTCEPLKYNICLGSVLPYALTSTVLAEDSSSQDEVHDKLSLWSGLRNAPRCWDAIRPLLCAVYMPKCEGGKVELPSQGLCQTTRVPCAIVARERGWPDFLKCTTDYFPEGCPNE
# Summary of the method: (§2)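 Xenopus Smo CRD (aa 35–154) or ectodomain (aa 35–189; wild type or G84S) expressed in E. coli as thioredoxin-His6 fusions. Purified by Ni-NTA, glutathione redox refolding and size exclusion. Increasing protein amounts mixed with BODIPY FL probes (5 nM) in 20 mM HEPES pH 7.5, 100 mM NaCl, 1 h at room temperature. FP converted to anisotropy; triplicate; Kd from curve fitting.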
# XSmo ectodomain [8] = molecular target: T2, XSmo ectodomain; experiment: Fluorescence polarization binding of BODIPY probes to purified XSmo ectodomain; settings: XSmo ectodomain (amino acids 35–189), probe 5 nM
# Summary of the method: as §2
# mSmoD477G/E522K = mSmoD477G/E522K (Mus musculus, UniProt P56726, D477G/E522K); experiment: BODIPY-cyclopamine binding to mCherry-tagged mSmoD477G/E522K in 293T cells; settings: 50 nM
# Summary of the method: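 mCherry-tagged mutant mSmo transiently expressed in 293T cells. Cells washed into serum-free OptiMEM, then incubated 1 h with BODIPY-cyclopamine, with or without SANT1 competitor (10 μM). Fixed in 3.6% formaldehyde/PBS for 30 min at room temperature and washed with TBST. BODIPY and mCherry signals imaged by epifluorescence microscopy.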
# XSmoG84S ectodomain [9] = molecular target: T1, XSmoG84S ectodomain; type: binding
# Summary of the method: as §2
# mSmoE164L = mSmoE164L (Mus musculus, UniProt P56726, E164L); experiment: Hh pathway activity by qPCR for Gli1 in Smo-null cells rescued with mSmoE164L; type: cell-based
compound,measurement,setting,value
CCCCC[C@@](C)(O)[C@H]1CC[C@H]2[C@@H]3CC=C4C[C@@H](O)CC[C@]4(C)[C@H]3CC[C@@]21C [20(R)-OHC-Pent],pIC50,XSmoG84S ectodomain [1],5.26
"C[C@H](CCCC(C)(C)F)[C@H]1CC[C@H]2[C@@H]3CC=C4C[C@@H](O)CC[C@]4(C)[C@H]3CC[C@]12C [25F-cholesterol, 25-fluorocholesterol]",Rescue of Smo recruitment to cilia in response to Shh,[2],rescued
Cc1nn(-c2ccccc2)c(C)c1/C=N/N1CCN(Cc2ccccc2)CC1 [SANT1],Effect on Hh pathway activity (Gli1 mRNA),wild-type mSmo,inhibited
same,Ciliary localization of mSmoΔCRD,mSmoΔCRD [3],reduced
same,Ciliary localization of mSmo,mSmo,reduced
same,Effect on Hh pathway activity (Gli1 mRNA),mSmoΔCRD [4],inhibited
CC(C)CCC[C@@H](C)[C@H]1CC[C@H]2[C@@H]3CC[C@H]4C[C@@H](O)CC[C@]4(C)[C@H]3CC[C@]12C [cholestanol],Activation of Hh signaling (in words),wild-type mSmo,inactive
same,Melting temperature (Tm) of XSmo ectodomain,XSmo ectodomain [5],62.9 °C
same,Binding to XSmo ectodomain (in words),XSmo ectodomain [6]; competition of BODIPY-cyclopamine,inactive; also recorded: does not bind
CC(C)CCC[C@@H](C)[C@H]1CC[C@H]2[C@@H]3CC=C4C[C@@H](O)CC[C@]4(C)[C@H]3CC[C@]12C [cholesterol],Synergy with Shh,"wild-type mSmo; Smo-null cells rescued with wild type mSmo, sterols 5 μM as MCD complexes",synergizes
same,Rescue of mSmo activation by Shh after sterol depletion,wild-type mSmo; add-back 100 μM MCD complex,rescues
same,Activation of Hh signaling (in words),wild-type mSmo,activate
same,Activation of Hh signaling (in words),wild-type mSmo; listed as Cholesterol,activates Hh signaling
same,Activation of Hh signaling (in words),mSmoG115S/E164L,activate
same,Activation of Hh signaling (in words),mSmoG115F,responds
same,Rescue of Smo recruitment to cilia in response to Shh,[2],rescued
same,Melting temperature (Tm) of XSmo ectodomain,XSmo ectodomain [5],65.3 °C
same,Synergy with Shh,[7],synergizes
same,Activation of Hh signaling (in words),mSmoG115S,activate
same,Activation of Hh signaling (in words),mSmoD99A,defective
same,pIC50,XSmo ectodomain [6],5.62
BODIPY-20(S)-hydroxycholesterol [BODIPY-20(S)-OHC],pKd,XSmoCRD,6.65
same,pKd,XSmo ectodomain [8],6.86
CC(C)CCC[C@@](C)(O)[C@H]1CC[C@H]2[C@@H]3CC=C4C[C@@H](O)CC[C@]4(C)[C@H]3CC[C@@]21C [20(R)-OHC],Activation of Hh signaling (in words),mSmoG115S,strongly activated
BODIPY-22-azacholesterol [BODIPY-22-NHC],pKd,XSmoCRD,5.87
same,pKd,XSmo ectodomain [8],5.85
CC(C)CCC[C@@H](C)[C@H]1CC[C@H]2[C@@H]3C(O)C=C4C[C@@H](O)CC[C@]4(C)[C@H]3CC[C@]12C (stereo partly shown) [7-hydroxycholesterol],Recruitment of endogenous Smo to cilia,[2],inactive
C[C@H](CCCC(F)(C(F)(F)F)C(F)(F)F)[C@H]1CC[C@H]2[C@@H]3CC=C4C[C@@H](O)CC[C@]4(C)[C@H]3CC[C@]12C [F7-cholesterol],Rescue of Smo recruitment to cilia in response to Shh,[2],rescued
CC1=C2C[C@H]3[C@@H](CC=C4C[C@@H](O)CC[C@@]43C)[C@@H]2CC[C@]12O[C@@H]1C[C@H](C)CN[C@H]1[C@H]2C [cyclopamine],Melting temperature (Tm) of XSmo ectodomain,XSmo ectodomain [5],66.6 °C
same,pIC50,XSmo ectodomain [6],5.35
"CC(C)CCC[C@](C)(O)[C@H]1CC[C@H]2[C@@H]3CC=C4C[C@@H](O)CC[C@]4(C)[C@H]3CC[C@@]21C [20(S)-OHC, 20(S)-hydroxycholesterol]",Melting temperature (Tm) of XSmo ectodomain,XSmo ectodomain [5],66.5 °C
same,pIC50,XSmo ectodomain [6],5.74
CNC1CCC(N(Cc2cccc(-c3ccncc3)c2)C(=O)c2sc3ccccc3c2Cl)CC1 (stereo not shown) [SAG],Effect on Hh pathway activity (Gli1 mRNA),wild-type mSmo,activated
same,Recruitment of endogenous Smo to cilia,[2],strongly recruit
same,Ciliary localization of mSmoΔCRD,mSmoΔCRD [3],accumulate in cilia
same,Ciliary localization of mSmo,mSmo,accumulate in cilia
same,Effect on Hh pathway activity (Gli1 mRNA),mSmoΔCRD [4],activated
same,Activation of Hh signaling (in words),mSmoD99A,robust activation
CC1=C2CC3C(CC=C4C[C@@H](O)CCC43C)C2CCC12O[C@@H]1CC(C)CN(CCNC(=O)CCCCCNC(=O)CCC3=[N+]4C(=Cc5c(C)cc(C)n5[B-]4(F)F)C=C3)C1C2C (stereo partly shown) [BODIPY-cyclopamine],Binding to mSmoD477G/E522K in cells (fluorescence microscopy),mSmoD477G/E522K,does not bind
same,pKd,XSmoCRD,6.41
same,pKd,XSmoG84S ectodomain [9],6.21
same,pKd,XSmo ectodomain [8],6.36
CCCCCC(C)(O)[C@H]1CC[C@H]2[C@@H]3CC=C4C[C@@H](O)CC[C@]4(C)[C@H]3CC[C@]12C (stereo partly drawn) [20(S)-OHC-Pent],Activation of Hh signaling (in words),mSmoG115S/E164L,do not respond
same,Activation of Hh signaling (in words),mSmoG115F,does not activate
same,Synergy with Shh,[7],does not synergize
same,Activation of Hh signaling (in words),mSmoG115S,reduced
same,Activation of Hh signaling (in words),mSmoD99A,do not respond
same,Activation of Hh signaling (in words),mSmoE164L,significantly decreases activation
same,pIC50,XSmoG84S ectodomain [1],4.36
